Activity calls are given as the source filed them. The calls are words filed in the database; no cut-off is given here.
Experiments:
Mus musculus [1] = experiment: Antiinflammatory activity against ICR mouse assessed as inhibition of porcine pancreatic elastase-induced increase in MCP-1 level at 7.5 to 38 ug/kg administered intratracheally 1 hr prior to porcine pancreatic elastase challenge measured after 6 hrs by ELISA; format: functional, organism-based
Outline: (§1)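 Male ICR mice, 4-6 weeks old, under isoflurane anaesthesia, given each enantiomer or racemate intratracheally in sterile saline (1 ml/kg) by micropipette; 1 h later PPE (20 U/kg) or saline vehicle given the same way. BALF collected 6 h after PPE; TNF-α, MIP-2, MCP-1 and KC measured by ELISA. Mean ± SEM; Tukey's test.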

Mus musculus [2] = experiment: Antiinflammatory activity against ICR mouse assessed as inhibition of porcine pancreatic elastase-induced increase in neutrophil count in BALF at 7.5 to 38 ug/kg administered intratracheally 1 hr prior to porcine pancreatic elastase challenge measured after 6 hrs; format: functional, organism-based
Outline: (§2)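 Male ICR mice (4-6 weeks), isoflurane-anaesthetised, dosed intratracheally in sterile saline (1 ml/kg) 1 h before intratracheal PPE (20 U/kg) or vehicle. BALF taken 6 h after PPE; total cells counted by hemocytometer, cytospin slides stained with Diff-Quik to get neutrophil fraction of total cells. Mean ± SEM; Tukey's test.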

Mus musculus [3] = experiment: Antiinflammatory activity against ICR mouse assessed as inhibition of porcine pancreatic elastase-induced increase in TNF-alpha level at 7.5 to 38 ug/kg administered intratracheally 1 hr prior to porcine pancreatic elastase challenge measured after 6 hrs by ELISA; format: functional, organism-based; outline: as §1
Mus musculus [4] = experiment: Antiinflammatory activity against ICR mouse assessed as inhibition of porcine pancreatic elastase-induced increase in MIP-2 level at 7.5 to 38 ug/kg administered intratracheally 1 hr prior to porcine pancreatic elastase challenge measured after 6 hrs by ELISA; format: functional, organism-based; outline: as §1
Mus musculus [5] = experiment: Antiinflammatory activity against ICR mouse assessed as inhibition of porcine pancreatic elastase-induced increase in leucocyte count in BALF at 7.5 to 38 ug/kg administered intratracheally 1 hr prior to porcine pancreatic elastase challenge measured after 6 hrs; format: functional, organism-based; outline: as §2
Mus musculus [6] = experiment: Increase in heart rate in ICR mouse at 940 to 4700 ug/kg administered intratracheally measure immediately post dosing relative to control; format: ADME, organism-based; settings: in vivo, inhaled_or_intranasal
Outline: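 Male ICR mice (4-6 weeks) given compound intratracheally in sterile saline (1 ml/kg) under isoflurane; anaesthetised with chloral hydrate (500 mg/kg), pulse-oximeter sensor attached to thigh after 20 min. Heart rate (beats per minute) recorded immediately after dosing; percentage change from baseline to peak calculated. Mean ± SEM; Tukey's test.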

Mus musculus [7] = experiment: Antiinflammatory activity against ICR mouse assessed as inhibition of porcine pancreatic elastase-induced increase in KC level at 7.5 to 38 ug/kg administered intratracheally 1 hr prior to porcine pancreatic elastase challenge measured after 6 hrs by ELISA; format: functional, organism-based; outline: as §1
Mus musculus [8] = experiment: Suppression of fecal pellet output in ICR mouse at 4.7 mg/kg administered intratracheally 1 hr prior to restraint stress measured for 1 hr relative to control; format: organism-based, Feces; set-up: dose 4.7 mg/kg, route endotracheal; settings: in vivo, inhaled_or_intranasal
Outline: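 Male ICR mice (4-6 weeks) dosed intratracheally in sterile saline (1 ml/kg) under isoflurane; vehicle controls received saline alone. One hour later each mouse was restrained individually in a 50 ml tube for 1 h, and fecal pellets excreted during restraint were counted. Mean ± SEM; Tukey's test.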

Mus musculus [9] = experiment: Bronchodilatory activity in ICR mouse assessed as supression of methacholine-induced increase in airway resistance at 3.8 ug/kg administered intratracheally 1 hr prior to methacholine challenge; format: functional, organism-based
Outline: (§3)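 Male ICR mice (4-6 weeks) given compound intratracheally in saline (1 ml/kg). 1 h later, anaesthetised with chloral hydrate (500 mg/kg), tracheotomised, and ventilated at 150 breaths/min, tidal volume 8.7 ml/kg, PEEP 2-3 cmH₂O. Challenged with nebulised methacholine (5 mg/ml), five 20 s exposures 40 s apart. Airway resistance measured after each challenge by snapshot technique. Mean ± SEM.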

Mus musculus [10] = experiment: Bronchodilatory activity in ICR mouse assessed as supression of methacholine-induced increase in airway resistance at 38 ug/kg administered intratracheally 1 hr prior to methacholine challenge; format: functional, organism-based; outline: as §3
Lung [11] = experiment: Drug level in ICR mouse lung treated intratracheally with 20 mg/kg (R)-Mepenzolate after 5 to 30 mins; format: ADME, organism-based; set-up: dose 20 mg/kg, route endotracheal; settings: in vivo, inhaled_or_intranasal
Outline: (§4)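 Male ICR mice (4-6 weeks) under isoflurane given the enantiomer in sterile saline (1 ml/kg) intratracheally by micropipette. Whole lungs taken at indicated times, homogenised in sterile PBS with 50 U/ml heparin, centrifuged; 300 µl aliquot ultrafiltered and filtrate analysed by chiral HPLC (Chiralpak IA; water with 0.1 M KPF6/acetonitrile 30:70, 1.0 mL/min). Level expressed as µg/lung; mean ± SEM, n = 3.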

[12] = Drug level in ICR mouse lung at 20 mg/kg administered intratracheally after 15 mins; format: ADME, organism-based; set-up: dose 20 mg/kg, route endotracheal; settings: inhaled or intranasal, read-out: Drug uptake; outline: as §4
[13] = Drug level in ICR mouse lung at 20 mg/kg administered intratracheally after 5 mins; format: ADME, organism-based; set-up: dose 20 mg/kg, route endotracheal; settings: inhaled or intranasal, read-out: Drug uptake; outline: as §4
[14] = Drug level in ICR mouse lung at 20 mg/kg administered intratracheally after 30 mins; format: ADME, organism-based; set-up: dose 20 mg/kg, route endotracheal; settings: inhaled or intranasal, read-out: Drug uptake; outline: as §4
Lung [15] = experiment: Drug level in ICR mouse lung treated intratracheally with 20 mg/kg (S)-Mepenzolate after 5 to 30 mins; format: ADME, organism-based; set-up: dose 20 mg/kg, route endotracheal; settings: in vivo, inhaled_or_intranasal; outline: as §4

SMILES	Activity (Mus musculus [1])	Activity (Mus musculus [2])	Activity (Mus musculus [3])	Activity (Mus musculus [4])	Activity (Mus musculus [5])	Activity (Mus musculus [6])	Activity (Mus musculus [7])	Activity (Mus musculus [8])	Activity (Mus musculus [9])	Activity (Mus musculus [10])	Drug metabolism (Lung [11])	concentration at 0.25 h [12] [ng/mL]	concentration at 5 min [13] [ng/mL]	concentration at 0.5 h [14] [ng/mL]	Drug metabolism (Lung [15])
C[N+]1(C)CCCC(OC(=O)C(O)(c2ccccc2)c2ccccc2)C1.[Br-] (racemic) [MEPENZOLATE BROMIDE]	Active	Active	Active	Active	Active	Toxic	Active	Toxic	Active	Active	–	–	–	–	–
C[N+]1(C)CCC[C@H](OC(=O)C(O)(c2ccccc2)c2ccccc2)C1.[Br-]	Active	Active	Active	Active	Active	Toxic	Active	Non-toxic	inactive	Active	metabolite_notdetected	7600	36400	6200	–
C[N+]1(C)CCC[C@@H](OC(=O)C(O)(c2ccccc2)c2ccccc2)C1.[Br-]	Active	Active	Active	Active	Active	Toxic	Active	Toxic	Active	Active	–	6300	44500	5100	metabolite_notdetected

— ChEMBL document CHEMBL3286356, “Synthesis and biological comparison of enantiomers of mepenzolate bromide, a muscarinic receptor antagonist with bronchodilatory and anti-inflammatory activities” (Bioorg Med Chem, 2014)
